Test results published in ChEMBL document CHEMBL1671788, “Discovery, synthesis, and structure-activity relationship development of a series of N-(4-acetamido)phenylpicolinamides as positive allosteric modulators of metabotropic glutamate receptor 4 (mGlu(4)) with CNS exposure in rats” (J Med Chem, 2011).

Legend:
[1] = target: T1, Metabotropic glutamate receptor 4 (Homo sapiens, UniProt Q14833); assay: Positive allosteric modulation of human mGluR4 expressed in CHO cells coexpressing Gqi5 assessed as calcium mobilization relative to PHCCC; format: functional, cell-based
T1 sequence (Q14833 whole entry): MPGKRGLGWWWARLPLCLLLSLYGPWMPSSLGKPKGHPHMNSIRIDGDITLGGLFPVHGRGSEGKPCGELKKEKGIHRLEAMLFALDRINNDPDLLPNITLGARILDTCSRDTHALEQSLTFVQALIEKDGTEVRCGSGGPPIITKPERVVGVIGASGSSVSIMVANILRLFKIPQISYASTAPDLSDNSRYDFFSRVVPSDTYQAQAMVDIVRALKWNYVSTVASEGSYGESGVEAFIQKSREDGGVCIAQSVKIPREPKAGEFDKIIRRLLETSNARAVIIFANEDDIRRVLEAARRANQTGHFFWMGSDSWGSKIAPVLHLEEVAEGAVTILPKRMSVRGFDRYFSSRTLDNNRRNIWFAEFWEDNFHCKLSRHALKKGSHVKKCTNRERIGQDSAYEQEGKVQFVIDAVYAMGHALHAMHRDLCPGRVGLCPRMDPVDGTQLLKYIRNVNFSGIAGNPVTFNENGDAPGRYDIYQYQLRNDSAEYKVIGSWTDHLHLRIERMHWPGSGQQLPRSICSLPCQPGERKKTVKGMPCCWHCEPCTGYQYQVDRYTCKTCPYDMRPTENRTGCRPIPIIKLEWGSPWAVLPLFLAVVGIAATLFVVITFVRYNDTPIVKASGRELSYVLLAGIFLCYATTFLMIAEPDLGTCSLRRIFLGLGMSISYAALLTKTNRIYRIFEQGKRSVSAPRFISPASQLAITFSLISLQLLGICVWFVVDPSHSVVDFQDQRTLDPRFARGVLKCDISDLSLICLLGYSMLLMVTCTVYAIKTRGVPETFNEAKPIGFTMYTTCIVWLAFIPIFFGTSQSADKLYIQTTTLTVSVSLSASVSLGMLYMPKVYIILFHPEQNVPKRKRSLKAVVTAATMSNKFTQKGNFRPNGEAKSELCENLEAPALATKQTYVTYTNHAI
Outline: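 CHO cells stably expressing human mGlu4 with Gqi5 were plated at 30,000 cells/well and grown overnight. Cells were loaded with 1 µM Fluo-4 AM for 45 min at 37 °C in HBSS/HEPES/2.5 mM probenecid buffer. […] Ca2+ fluorescence was read (ex 470, em 540 nm). Curves were fitted with a four-parameter logistic; ≥3 independent runs in triplicate.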

[2] = target: Metabotropic glutamate receptor 4 (Rattus norvegicus, UniProt P31423); assay: Positive allosteric modulation of rat mGluR4 expressed in CHO cells coexpressing Gqi5 assessed as calcium mobilization; format: functional, cell-based
Chain of Metabotropic glutamate receptor 4 (Rattus norvegicus, UniProt P31423) (P31423 whole entry): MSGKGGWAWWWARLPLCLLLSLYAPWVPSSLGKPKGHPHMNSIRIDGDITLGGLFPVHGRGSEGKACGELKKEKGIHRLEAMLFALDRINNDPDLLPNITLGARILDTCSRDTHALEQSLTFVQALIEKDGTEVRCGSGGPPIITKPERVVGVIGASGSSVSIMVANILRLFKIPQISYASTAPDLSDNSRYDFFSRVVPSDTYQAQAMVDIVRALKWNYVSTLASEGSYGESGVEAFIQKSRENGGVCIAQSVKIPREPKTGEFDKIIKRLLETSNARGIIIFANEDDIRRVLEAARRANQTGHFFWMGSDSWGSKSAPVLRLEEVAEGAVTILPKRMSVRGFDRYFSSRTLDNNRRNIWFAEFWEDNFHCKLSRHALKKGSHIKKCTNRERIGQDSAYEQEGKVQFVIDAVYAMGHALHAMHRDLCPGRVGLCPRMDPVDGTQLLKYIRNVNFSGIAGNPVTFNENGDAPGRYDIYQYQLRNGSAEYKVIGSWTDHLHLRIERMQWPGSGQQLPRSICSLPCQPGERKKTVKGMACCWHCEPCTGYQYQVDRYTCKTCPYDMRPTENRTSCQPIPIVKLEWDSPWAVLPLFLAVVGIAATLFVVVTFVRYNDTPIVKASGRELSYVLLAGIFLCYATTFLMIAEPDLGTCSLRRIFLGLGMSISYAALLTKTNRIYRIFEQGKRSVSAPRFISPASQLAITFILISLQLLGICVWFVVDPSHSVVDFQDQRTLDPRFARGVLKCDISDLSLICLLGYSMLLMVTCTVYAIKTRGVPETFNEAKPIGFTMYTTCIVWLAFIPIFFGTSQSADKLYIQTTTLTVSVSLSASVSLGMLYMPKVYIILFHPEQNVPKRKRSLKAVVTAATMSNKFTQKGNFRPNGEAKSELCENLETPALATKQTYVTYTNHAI

[3] = target: Metabotropic glutamate receptor 4 (Rattus norvegicus) (UniProt P31423); assay: Positive allosteric modulation of rat mGluR4 expressed in CHO cells coexpressing Gqi5 assessed as calcium mobilization relative to PHCCC; format: functional, cell-based
Chain of Metabotropic glutamate receptor 4 (Rattus norvegicus) (P31423 whole entry): as above

[4] = target: T1, Metabotropic glutamate receptor 4; assay: Positive allosteric modulation of human mGluR4 expressed in CHO cells coexpressing Gqi5 assessed as calcium mobilization; format: functional, cell-based
[5] = target: Metabotropic glutamate receptor 4 (Rattus norvegicus) (UniProt P31423); assay: Positive allosteric modulation of rat mGluR4 expressed in CHO cells coexpressing Gqi5 assessed as potentiation of glutamate-induced calcium mobilization; format: functional, cell-based
[6] = Plasma protein binding in Sprague-Dawley rat; format: ADME, cell-free; details: read-out: PPB
Outline: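 Equilibrium dialysis of compound spiked into rat plasma against 25 mM phosphate buffer, pH 7.4. Dialysis ran 4 h at 37 °C with shaking. Both chambers were matrix-matched, extracted with cold acetonitrile and quantified by LC/MS/MS. Triplicate within one plate.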

Plasma [7] = assay: Cmax in Sprague-Dawley rat plasma at 10 mg/kg, sc; format: ADME, organism-based; set-up: dose 10 mg/kg, route subcutaneous; details: in vivo
Outline: (§1)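 Rats dosed subcutaneously at 10 mg/kg as a 10% tween 80 microsuspension. […] In vivo samples were quantified by LC/MS/MS (ESI, positive-mode MRM) after gradient elution on a C18 column.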

Cytochrome P450 2D6 = Cytochrome P450 2D6 (Homo sapiens, UniProt P10635); assay: Inhibition of human CYP2D6
Chain of Cytochrome P450 2D6 (P10635 whole entry): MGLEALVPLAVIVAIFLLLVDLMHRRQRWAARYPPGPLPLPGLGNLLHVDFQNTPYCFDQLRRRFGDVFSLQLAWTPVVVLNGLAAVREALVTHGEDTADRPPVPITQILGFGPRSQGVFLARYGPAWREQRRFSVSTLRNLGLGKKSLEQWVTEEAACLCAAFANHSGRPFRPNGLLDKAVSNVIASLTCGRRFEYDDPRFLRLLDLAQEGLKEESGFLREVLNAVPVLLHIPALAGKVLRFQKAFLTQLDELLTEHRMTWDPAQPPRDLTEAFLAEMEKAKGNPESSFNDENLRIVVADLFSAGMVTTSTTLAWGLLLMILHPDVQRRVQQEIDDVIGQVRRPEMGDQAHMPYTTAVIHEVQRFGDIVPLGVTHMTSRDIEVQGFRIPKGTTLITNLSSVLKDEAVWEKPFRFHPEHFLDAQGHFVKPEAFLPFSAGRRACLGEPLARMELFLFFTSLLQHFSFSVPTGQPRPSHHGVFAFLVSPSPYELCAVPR
Outline: (§2)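 Human liver microsomes (final 0.1 mg/mL) in 0.1 M potassium phosphate, pH 7.4, with a probe cocktail: phenacetin 10 µM (1A2), diclofenac 5 µM (2C9), dextromethorphan 5 µM (2D6) and midazolam 2 µM (3A4). Compound at 100 nM–30 µM final, in duplicate, preincubated 15 min at 37 °C. NADPH (1 mM) reaction ran 8 min, was quenched with cold acetonitrile, and read by LC/MS/MS (MRM). IC50 determined.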

Cytochrome P450 3A4 = Cytochrome P450 3A4 (Homo sapiens, UniProt P08684); assay: Inhibition of human CYP3A4; outline: as §2
Chain of Cytochrome P450 3A4 (P08684 whole entry): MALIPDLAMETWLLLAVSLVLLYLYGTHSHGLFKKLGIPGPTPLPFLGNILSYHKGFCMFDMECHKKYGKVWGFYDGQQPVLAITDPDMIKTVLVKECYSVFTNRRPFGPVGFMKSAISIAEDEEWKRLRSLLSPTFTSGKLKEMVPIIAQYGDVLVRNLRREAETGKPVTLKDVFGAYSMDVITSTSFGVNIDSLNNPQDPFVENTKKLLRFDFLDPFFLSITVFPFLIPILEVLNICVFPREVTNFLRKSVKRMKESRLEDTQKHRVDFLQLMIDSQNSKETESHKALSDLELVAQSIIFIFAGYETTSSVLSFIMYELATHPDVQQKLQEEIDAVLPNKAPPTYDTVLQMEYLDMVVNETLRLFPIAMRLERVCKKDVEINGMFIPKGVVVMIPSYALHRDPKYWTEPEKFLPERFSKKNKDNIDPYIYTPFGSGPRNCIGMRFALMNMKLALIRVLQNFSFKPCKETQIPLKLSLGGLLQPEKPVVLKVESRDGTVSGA

[8] = AUC in Sprague-Dawley rat plasma at 10 mg/kg, sc; format: ADME, organism-based; set-up: dose 10 mg/kg, route subcutaneous
Plasma [9] = assay: AUC in Sprague-Dawley rat brain at 10 mg/kg, sc; format: ADME, organism-based; set-up: dose 10 mg/kg, route subcutaneous; details: in vivo
Cytochrome P450 2C9 = Cytochrome P450 2C9 (Homo sapiens, UniProt P11712); assay: Inhibition of human CYP2C9; outline: as §2
Chain of Cytochrome P450 2C9 (P11712 whole entry): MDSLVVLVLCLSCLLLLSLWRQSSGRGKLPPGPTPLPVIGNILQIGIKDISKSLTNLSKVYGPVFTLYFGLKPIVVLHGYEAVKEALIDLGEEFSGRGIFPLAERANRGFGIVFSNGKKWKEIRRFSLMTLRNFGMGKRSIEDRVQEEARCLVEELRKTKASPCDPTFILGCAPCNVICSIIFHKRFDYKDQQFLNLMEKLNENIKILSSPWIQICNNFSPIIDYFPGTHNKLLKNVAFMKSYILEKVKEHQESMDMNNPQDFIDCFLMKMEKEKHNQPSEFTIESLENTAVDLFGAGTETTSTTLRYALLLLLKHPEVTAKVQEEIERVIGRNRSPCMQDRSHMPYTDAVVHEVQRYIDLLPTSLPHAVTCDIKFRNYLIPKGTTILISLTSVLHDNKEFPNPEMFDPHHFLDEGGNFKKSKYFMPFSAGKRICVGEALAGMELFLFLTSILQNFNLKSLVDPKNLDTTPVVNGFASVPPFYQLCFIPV

[10] = Cmax in Sprague-Dawley rat brain at 10 mg/kg, sc; format: ADME, organism-based; set-up: dose 10 mg/kg, route subcutaneous; outline: as §1
Cytochrome P450 1A2 = target: T2, Cytochrome P450 1A2 (Homo sapiens, UniProt P05177); assay: Inhibition of human CYP1A2; outline: as §2
T2 sequence (P05177 whole entry): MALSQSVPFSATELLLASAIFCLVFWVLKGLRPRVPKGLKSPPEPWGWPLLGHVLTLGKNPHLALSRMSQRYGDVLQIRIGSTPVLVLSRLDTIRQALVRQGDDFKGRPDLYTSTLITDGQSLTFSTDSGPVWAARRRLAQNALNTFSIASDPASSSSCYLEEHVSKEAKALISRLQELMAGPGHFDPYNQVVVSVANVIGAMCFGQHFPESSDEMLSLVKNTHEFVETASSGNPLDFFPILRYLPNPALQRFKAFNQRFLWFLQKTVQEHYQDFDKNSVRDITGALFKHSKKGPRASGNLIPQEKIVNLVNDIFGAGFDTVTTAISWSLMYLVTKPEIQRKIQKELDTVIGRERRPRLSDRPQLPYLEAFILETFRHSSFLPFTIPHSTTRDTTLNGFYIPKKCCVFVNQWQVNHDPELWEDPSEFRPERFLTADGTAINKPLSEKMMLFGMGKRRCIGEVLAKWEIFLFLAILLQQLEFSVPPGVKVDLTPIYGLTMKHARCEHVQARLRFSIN

in vivo = details: Sprague-Dawley, rat, sc, 10 mg/kg

| Compound | Activity [1] [%] | EC50 ([2]; read-out: EC50) [nM] | Activity [3] [%] | EC50 ([4]; read-out: EC50) [nM] | other results |
| --- | --- | --- | --- | --- | --- |
| O=C(Nc1ccc(NC(=O)c2ccccc2Cl)c(C(F)(F)F)c1)c1ccccn1 | 69.5 | 2360 | 102 | 2090 |  |
| O=C(Nc1ccc(NC(=O)c2nccs2)c(Cl)c1)c1ccccn1 | 61.5 | 533 | 106 | 403 | fold change (FC) [5]: 6 |
| COc1cc(NC(=O)c2cccs2)ccc1NC(=O)c1ccccc1Cl | 63.4 |  | 96.7 |  |  |
| O=C(Nc1ccc(NC(=O)c2ccccn2)cc1Cl)c1ccccc1 | 37.9 | 518 | 74.2 | 361 |  |
| O=C(Nc1ccc(NC(=O)c2ccccc2F)c(Cl)c1)c1ccccn1 | 34.5 | 4390 | 71.6 | 2380 |  |
| O=C(Nc1ccc(NC(=O)c2ccccn2)cc1Cl)c1cc(Cl)cc(Cl)c1 | 37.4 | 2340 | 61 | 2150 |  |
| O=C(Nc1ccc(NC(=O)c2ccccc2Cl)c(F)c1)c1ccccn1 | 59.7 |  | 91.4 |  | fold change (FC) [5]: 4.6 |
| O=C(Nc1ccc(NC(=O)c2ccccc2Cl)cc1)c1ccccn1 | 33.6 | 2260 | 49.6 | 1610 |  |
| CC(C)C(=O)Nc1ccc(NC(=O)c2ccccn2)cc1Cl | 60 | 4820 | 109 | 4270 |  |
| COc1cc(NC(=O)c2ccc(-c3ccccc3)o2)ccc1NC(=O)c1ccccc1Cl | 16.3 |  | 16.3 |  | EC50 ([2]; cho): Not Active; EC50 ([4]; cho): Not Active |
| COc1cc(NC(=O)C2CCCO2)ccc1NC(=O)c1ccccc1Cl (stereo not drawn) | 21.3 | > 10000 | 27.1 |  | EC50 ([4]; cho): Not Active |
| COc1ccccc1C(=O)n1ccc2cc(NC(=O)c3ccccn3)ccc21 | 91.3 | 1340 | 107 | 1410 | fold change (FC) [5]: 5.9; fraction unbound [6]: < 0.005 |
| COc1cc(NC(=O)c2ccc(Br)o2)ccc1NC(=O)c1ccccc1Cl | 87 | 1000 | 125 | 1440 |  |
| O=C(Nc1ccc2c(ccn2C(=O)c2ccccn2)c1)c1ccccc1Cl | 21.1 |  | 17.6 |  | EC50 ([2]; cho): Not Active; EC50 ([4]; cho): Not Active |
| O=C(Nc1ccccc1)[C@]12C[C@H]1/C(=N\O)c1ccccc1O2 |  | 2820 |  |  |  |
| O=C(Nc1ccc2c(ccn2C(=O)c2ccc(F)cc2Cl)c1)c1ccccn1 | 71.7 | 1660 | 104 | 1420 |  |

| Compound | Activity [1] [%] | EC50 ([2]; read-out: EC50) [nM] | Activity [3] [%] | EC50 ([4]; read-out: EC50) [nM] | other results |
| --- | --- | --- | --- | --- | --- |
| COc1ccccc1C(=O)Nc1ccc(NC(=O)c2ccccn2)cc1Cl | 16.4 |  | 19 |  | EC50 ([2]; cho): Not Active; EC50 ([4]; cho): Not Active |
| Cn1c(C(=O)Nc2ccc(NC(=O)c3ccccn3)cc2Cl)cc2ccccc21 | 49.9 | 2970 | 87.1 | 4720 |  |
| COc1cc(NC(=O)c2cnccn2)ccc1NC(=O)c1ccccc1Cl | 74.3 | 1120 | 112 | 1780 |  |
| Cc1ccccc1C(=O)Nc1ccc(NC(=O)c2ccccn2)cc1Cl | 72.5 | 915 | 123 | 958 | Cmax (Plasma [7]): 219.2 ng/mL; INH (Cytochrome P450 2D6): 12 µM; INH (Cytochrome P450 3A4): > 30 µM; fold change (FC) [5]: 9.6; AUC(0-t) [8]: 766 ng·h/mL; AUC (Plasma [9]): 155.4 ng·h/g; fraction unbound [6]: < 0.005; INH (Cytochrome P450 2C9): 14.1 µM; Cmax [10]: 59.4 ng/g; INH (Cytochrome P450 1A2): > 10 µM; Tmax (in vivo): 30 min |
| COc1cc(NC(=O)c2nccs2)ccc1NC(=O)c1ccccc1Cl | 77.6 | 377 | 134 | 627 | fold change (FC) [5]: 32.2; fraction unbound [6]: < 0.005 |
| O=C(Nc1ccc(NC(=O)c2ccc(F)cc2Cl)c(Cl)c1)c1ccccn1 | 61.1 | 169 | 119 | 114 | fold change (FC) [5]: 6.7 |
| COc1cc(NC(=O)c2ccncn2)ccc1NC(=O)c1ccccc1Cl | 77.9 | 894 | 133 | 1330 |  |
| COc1cc(NC(=O)c2ccccn2)ccc1NC(=O)c1ccccc1Cl | 79.4 |  | 147 |  | Cmax (Plasma [7]): 265 ng/mL; INH (Cytochrome P450 2D6): 12.8 µM; INH (Cytochrome P450 3A4): > 30 µM; fold change (FC) [5]: 72; AUC(0-t) [8]: 938 ng·h/mL; AUC (Plasma [9]): 312 ng·h/g; fraction unbound [6]: < 0.005; INH (Cytochrome P450 2C9): 14.3 µM; Cmax [10]: 69.1 ng/g; INH (Cytochrome P450 1A2): > 30 µM; Tmax (in vivo): 60 min |
| COc1cc(NC(=O)c2cscn2)ccc1NC(=O)c1ccccc1Cl | 86.8 | 753 | 132 | 845 |  |
| COc1cc(NC(=O)C2CCCCC2)ccc1NC(=O)c1ccccc1Cl | 26.9 | 1520 | 43.2 | 1120 |  |
| O=C(Nc1ccc(NC(=O)c2cncs2)c(Cl)c1)c1ccccn1 | 86.7 | 1730 | 125 | 2180 |  |
| COc1cc(NC(=O)c2ccco2)ccc1NC(=O)c1ccccc1Cl | 62.7 | 1010 | 122 | 977 |  |
| O=C(Nc1ccc(NC(=O)c2cccs2)c(Cl)c1)c1ccccn1 | 57.8 | 1130 | 93.8 | 1040 |  |
| O=C(Nc1ccc(NC(=O)c2ccc(-c3ccccc3)o2)c(Cl)c1)c1ccccn1 | 24.9 | 3350 | 45.6 |  | EC50 ([4]; cho): Not Active |
| O=C(Nc1ccc(NC(=O)C2CCCCC2)c(Cl)c1)c1ccccn1 | 59.2 | 592 | 106 | 426 |  |
| O=C(Nc1ccc(NC(=O)c2ccc(F)cc2F)c(Cl)c1)c1ccccn1 | 24.6 | 2100 | 43.5 |  | EC50 ([4]; cho): Not Active |
